Results published in ChEMBL document CHEMBL2176916, “Mimicking the intramolecular hydrogen bond: synthesis, biological evaluation, and molecular modeling of benzoxazines and quinazolines as potential antimalarial agents” (J Med Chem, 2012).
≈ marks a conversion by molar mass, not a printed value. Calls of active or inactive are those of the source. The rule behind the calls is not given here.

How the values were obtained:
[1] = target: T1, Chloroquine resistance transporter (Plasmodium falciparum, UniProt Q9N623); assay: Inhibition of chloroquine-resistant Plasmodium falciparum Dd2 CRT expressed in Xenopus laevis oocytes assessed as reduction in [3H]-chloroquine uptake after 1.5 to 2 hrs
T1 sequence (Q9N623 whole entry): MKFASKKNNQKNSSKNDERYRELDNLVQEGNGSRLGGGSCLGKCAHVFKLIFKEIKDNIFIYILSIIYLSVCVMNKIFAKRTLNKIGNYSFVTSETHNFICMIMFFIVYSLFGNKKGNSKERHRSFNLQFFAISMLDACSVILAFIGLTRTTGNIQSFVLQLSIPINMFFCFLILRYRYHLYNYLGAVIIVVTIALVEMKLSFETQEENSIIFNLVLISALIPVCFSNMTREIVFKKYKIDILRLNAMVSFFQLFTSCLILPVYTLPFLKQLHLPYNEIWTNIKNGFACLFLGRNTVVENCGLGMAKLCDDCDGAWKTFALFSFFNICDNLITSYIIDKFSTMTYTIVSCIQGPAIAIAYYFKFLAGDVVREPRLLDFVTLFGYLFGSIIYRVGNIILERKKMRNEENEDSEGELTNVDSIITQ

Plasmodium falciparum [2] = assay: Resistant index, ratio of IC50 for chloroquine-resistant Plasmodium falciparum W2 to IC50 for chloroquine-sensitive Plasmodium falciparum D10; format: functional
Plasmodium falciparum [3] = assay: Antiplasmodial activity against chloroquine-resistant Plasmodium falciparum W2 infected in human RBCs after 72 hrs by parasite lactate dehydrogenase assay; format: functional, organism-based; conditions: W2, 72 h
In short: (§1)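 Asynchronous cultures (parasitemia 1−1.5%, 1% final hematocrit) in human type A-positive RBCs, RPMI 1640 with 1% AlbuMax, hypoxanthine, Hepes and glutamine. Exposed to serial dilutions (DMSO <1% final) for 72 h at 37 °C under 1% O₂/5% CO₂/94% N₂. Growth read as pLDH activity at OD₆₅₀ (modified Makler method).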

Plasmodium falciparum [4] = assay: Antiplasmodial activity against chloroquine-sensitive Plasmodium falciparum D10 infected in human RBCs after 72 hrs by parasite lactate dehydrogenase assay; format: functional, organism-based; conditions: D10, 72 h; in short: as §1
Plasmodium berghei [5] = assay: Antiplasmodium activity against chloroquine-sensitive Plasmodium berghei ANKA infected in BALB/c mouse assessed as decrease in parasitemia at 50 mg/kg, ip administered until day 4 measured 24 hrs post last dose by Giemsa staining; format: functional, organism-based; set-up: dose 50 mg/kg
In short: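 Peters 4-day test, P. berghei ANKA, female 5-week-old BALB/c mice infected ip with 2 × 10⁷ parasitized erythrocytes. Single group of six mice given 50 mg/kg ip daily, starting 4 h post-infection through day 4. Parasitemia counted on Giemsa tail-blood smears 24 h after final treatment.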

[6] = Cytotoxicity against human HepG2 cells assessed as cell viability after 24 hrs by neutral red uptake assay; format: cell-based; conditions: read-out: TC50
In short: (§2)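 NIH3T3 cells grown in DMEM and HepG2 in EMEM, both with 10% FCS, glutamine/penicillin/streptomycin and non-essential amino acids, 37 °C, 5% CO₂. Cells trypsinized at confluence and resuspended. Viability by neutral red uptake after 24 h exposure. Student's t test, p < 0.05.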

[7] = Cytotoxicity against mouse NIH/3T3 cells assessed as cell viability after 24 hrs by neutral red uptake assay; format: cell-based, NIH3T3; conditions: read-out: TC50; in short: as §2
[8] = Chemical stability of the compound at pH 2 at 37 degC after 1 hr by NMR analysis; format: physicochemical; conditions: buffer, pH 2, 1 h
[9] = Chemical stability of the compound at pH 7.4 at 37 degC by NMR analysis; format: physicochemical; conditions: buffer
[10] = Chemical stability in DMSO/D2O mixture solution at 25 degC by NMR analysis; format: physicochemical
Oryctolagus cuniculus = organism: Oryctolagus cuniculus; assay: Inhibition of rabbit kidney Na+/K+ ATPase hydrolytic activity assessed as inorganic phosphate production at 10 uM by malachite green staining-based colorimetric assay
In short: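 Na⁺,K⁺-ATPase membrane fragments prepared from rabbit kidney outer medulla and used at about 1 μg/mL protein. Buffer: 25 mM MOPS pH 7.0, 100 mM NaCl, 20 mM KCl, 3 mM MgCl₂. Test agent at 10 μM, with ouabain as reference. Pi release measured by malachite green colorimetry.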

Plasmodium berghei [11] = assay: Antiplasmodium activity against chloroquine-sensitive Plasmodium berghei ANKA infected in BALB/c mouse assessed as decrease in parasitemia administered as po until day 4 measured 24 hrs post last dose by Giemsa staining; format: functional
In short: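 P. berghei ANKA in female 5-week-old BALB/c mice (19 g), infected ip with 2 × 10⁷ parasitized erythrocytes. Fresh aqueous stocks (100 mg/mL) diluted 1.5-fold to give 6−7 doses from 4.4 to 50 mg/kg, given once daily by oral gavage starting 4 h post-infection through day 4. Parasitemia read from Giemsa tail-blood smears 24 h after last dose. ED50 from four-parameter logistic fit.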

[12] = Intrinsic clearance in rat liver microsomes at 1 uM; format: ADME, Microsome; conditions: read-out: CLH
In short: (§3)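 Substrate at 1 μM with 0.2 mg/mL mouse or rat liver microsomal protein in 100 mM phosphate, pH 7.4. Reaction started with NADPH regenerating system (1 mM NADPH, 10 mM G6P, 0.4 U/mL G6PDH) and stopped with acetonitrile at intervals over 0−45 min, in duplicate. HPLC-MS depletion fitted monoexponentially; Clint = k × V/P.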

CYP3A4 = assay: Metabolic stability in human liver microsomes assessed as compound ramining after 1 hr in presence of human recombinant CYP3A4; format: ADME, Microsome; conditions: in the assay text read “assessed” for “in human liver microsomes assessed”, read-out: Stability
In short: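 Substrate at 1 μM final (0.25% organic solvent) incubated 1 h at 37 °C with recombinant hCYP3A4 (20 pmol/mL), with or without NADPH regenerating system. Stopped with acetonitrile. Result is % remaining from MS peak area with NADPH relative to without. CV typically within 10%.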

[13] = Intrinsic clearance in mouse liver microsomes at 1 uM; format: ADME, Microsome; conditions: read-out: CLH; in short: as §3
[14] = Chemical stability of the compound at pH 7.4; format: physicochemical; conditions: buffer
[15] = Aqueous solubility of the compound in water at pH 3 after 24 hrs; format: physicochemical
In short: (§4)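 Prepared from 10 mM DMSO stock as 250 μM in 50 mM acetic acid (pH 3) or 50 mM ammonium acetate (pH 7.4), 2.5% DMSO final, in filter plates. Filtrate diluted 1:2 and run on UPLC/UV/TOF-MS at 254 nm. Solubility from sample UV area versus a 250 μM standard in acetonitrile/buffer.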

[16] = Aqueous solubility of the compound in water at pH 7.4 after 24 hrs; format: physicochemical; in short: as §4
[17] = target: T2, Chloroquine resistance transporter (Plasmodium falciparum) (UniProt Q9N623); assay: Inhibition of chloroquine-sensitive Plasmodium falciparum D10 CRT expressed in Xenopus laevis oocytes assessed as [3H]-chloroquine uptake at 100 uM after 1.5 to 2 hrs; format: cell-based; conditions: Oocyte
T2 sequence (whole entry): T1 sequence (Q9N623 whole entry)
In short: (§5)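 Oocytes injected with Dd2 or D10 PfCRT cRNA (20 ng per oocyte). Compound at 100 μM extracellular. [³H]CQ (0.3 μM) uptake measured 3−5 days post-injection over 1.5−2 h at 27.5 °C, in pH 6.0 medium containing 15 μM unlabeled CQ. 10 oocytes per treatment, five experiments. Compared by ANOVA with Tukey's test.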

[18] = target: T2, Chloroquine resistance transporter (Plasmodium falciparum); assay: Inhibition of chloroquine-resistant Plasmodium falciparum Dd2 CRT expressed in Xenopus laevis oocytes assessed as reduction in [3H]-chloroquine uptake at 100 uM after 1.5 to 2 hrs; format: cell-based; conditions: Oocyte; in short: as §5
[19] = Chemical stability of the compound at pH 7.4 at 37 degC measured for 24 hrs by NMR analysis; format: physicochemical; conditions: buffer, pH 7.4, 24 h
[20] = Chemical stability of the compound at pH 2 at 37 degC measured for 24 hrs by NMR analysis; format: physicochemical; conditions: buffer, pH 2, 24 h
[21] = target: Potassium voltage-gated channel subfamily H member 2 (Rattus norvegicus); assay: Inhibition of rat ERG after 2 to 3 days by patch clamp assay

SMILES	Ratio IC50 (Plasmodium falciparum [2])	IC50 (Plasmodium falciparum [3]) [µM]	IC50 (Plasmodium falciparum [4]) [µM]	CC50 at 24 h [6] [µM]	CC50 at 24 h [7] [µM]	further results
CC(C)(C)NC(=O)[C@@H]1C[C@@H]2CCCC[C@@H]2CN1C[C@@H](O)[C@H](Cc1ccccc1)NC(=O)[C@H](CC(N)=O)NC(=O)c1ccc2ccccc2n1	–	–	–	–	–	IC50 [1]: 13 µM
CCN(CC)Cc1ccc(Nc2ccnc3cc(Cl)ccc23)cc1O [ISOQUINE]	1.1	0.031	0.027	–	–	–
CCN1COc2cc(Nc3ccnc4cc(Cl)ccc34)ccc2C1	3.1	0.072	0.023	6	29	Activity (Plasmodium berghei [5]): Active; Stability [8]: Unstable; Stability [9]: Stable; Stability [10]: Stable
CCCN1CNc2cc(Nc3ccnc4cc(Cl)ccc34)ccc2C1	2.5	0.053	0.021	5.7	17	inhibition (Oryctolagus cuniculus): 35%; ED50 (Plasmodium berghei [11]): 8.74 mg/kg; microsomal CLint at 1 µM [12]: 121 µL/min/mg; remaining at 1 h (CYP3A4): 43%; microsomal CLint at 1 µM [13]: 219 µL/min/mg; Stability [14]: 100%; solubility at 24 h [15]: 231 µM (≈ 81.5 µg/mL); solubility at 24 h ([16]; water, pH 7.4): 53 µM (≈ 18.7 µg/mL); inhibition [17]: inactive; inhibition [18]: Active; Stability [19]: Stable; Stability [20]: Stable; IC50 [21]: 0.022 µM; inhibition (INH) ([21]; rat): Dose-dependent effect
Clc1ccc2c(Nc3ccc4c(c3)OCN(Cc3ccccc3)C4)ccnc2c1	0.8	0.031	0.038	15	40	Stability [8]: Unstable; Stability [9]: Stable; Stability [10]: Stable
O=c1c2ccc(Nc3ccnc4cc(Cl)ccc34)cc2ncn1Cc1ccccc1	–	> 1	> 1	–	–	–
CCCN1COc2cc(Nc3ccnc4cc(Cl)ccc34)ccc2C1	2	0.04	0.021	–	–	Stability [8]: Unstable; Stability [9]: Stable; Stability [10]: Stable
O=C1c2ccc(Nc3ccnc4cc(Cl)ccc34)cc2NCN1Cc1ccccc1	–	> 1	> 1	–	–	–
CCN1CNc2cc(Nc3ccnc4cc(Cl)ccc34)ccc2C1	5.4	0.06	0.011	–	–	Stability [19]: Stable; Stability [20]: Stable
O=c1c2ccc(Nc3ccnc4cc(Cl)ccc34)cc2ncn1Cc1ccc(CN2CCCC2)cc1	2.7	0.083	0.031	–	–	–
Clc1ccc2c(Nc3ccc4c(c3)NCN(Cc3ccccc3)C4)ccnc2c1	–	0.067	0.053	25	40	inhibition (Oryctolagus cuniculus): 35%; ED50 (Plasmodium berghei [11]): 15.7 mg/kg; remaining at 1 h (CYP3A4): 18%; solubility at 24 h [15]: 122 µM (≈ 48.9 µg/mL); solubility ([16]; buffer, pH 7.4, 24 h, BLD = below limit of detection): BLD; IC50 [1]: 228 µM; inhibition [17]: inactive; inhibition [18]: Active; Stability [19]: Stable; Stability [20]: Stable
CCN(CC)Cc1cc(Nc2ccnc3cc(Cl)ccc23)ccc1O.Cl	0.7	0.019	0.025	–	–	–
CCn1cnc2cc(Nc3ccnc4cc(Cl)ccc34)ccc2c1=O	–	> 1	> 1	–	–	–
CCCn1cnc2cc(Nc3ccnc4cc(Cl)ccc34)ccc2c1=O	–	> 1	> 1	–	–	–
CCN(CC)CCCC(C)Nc1ccnc2cc(Cl)ccc12 (configuration not stated) [CHLOROQUINE]	–	–	–	31	> 80	–
C[C@@H]1O[C@@H](O[C@H]2C[C@@H](O)[C@]3(CO)[C@H]4[C@H](O)C[C@]5(C)[C@@H](C6=CC(=O)OC6)CC[C@]5(O)[C@@H]4CC[C@]3(O)C2)[C@H](O)[C@H](O)[C@H]1O	–	–	–	–	–	inhibition (Oryctolagus cuniculus): Active
